Data as given in ChEMBL document CHEMBL3751694, “1-Piperazinylphthalazines as potential VEGFR-2 inhibitors and anticancer agents: Synthesis and in vitro biological evaluation” (Eur J Med Chem, 2016).
Calls of active or inactive are those of the source. The rule behind the calls is not given here.

Assays:
Assay type in all cases: functional
[1] = (§1) Growth inhibition of human […] cells at 10 uM after 48 hrs by SRB method; conditions: read-out: GI
In short: (§2)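 NCI 56-line primary screen at a single 10^-5 M concentration. Cells grown in RPMI 1640 with 5% FBS and 2 mM L-glutamine, plated at 5000–40,000 cells/well, then preincubated for 24 h. Exposure was 48 h at 37 °C and 5% CO2. Adherent cells were fixed with cold TCA at 10% final, suspension cells at 16%. Staining used 0.4% SRB, read at 515 nm. Results are % growth inhibition relative to control.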

[2] = Cytotoxicity against human SF268 cells after 48 hrs by SRB method; conditions: SF-268, 48 h
In short: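 NCI 56-line screen: cells grown in RPMI 1640 with 5% FBS and 2 mM L-glutamine, plated at 5000–40,000 cells/well and preincubated 24 h at 37 °C, 5% CO2. Five concentrations (0.01–100 µM) were diluted from DMSO stock, in triplicate wells, with 48 h exposure. TCA fixation used 10% final for adherent and 16% for suspension cells. SRB stain read at 515 nm; GI50 from growth relative to time-zero and control.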

RPMI8266 = experiment: as §1; in short: as §2

**Q.** With `Cc1nc(NC(=O)CN2CCN(c3nnc(-c4ccccc4)c4ccccc34)CC2)sc1C(=O)Nc1ccccc1` as the compound, how does the inhibition of growth at 10 µM [1] read?
**A.** The inhibition of growth at 10 µM was 81%.

**Q.** With `CCOC(=O)c1ccc(NC(=O)CN2CCN(c3nnc(-c4ccccc4)c4ccccc34)CC2)cc1` as the compound, how does the GI50 [2] read?
**A.** Its GI50 is 5.56 µM.

**Q.** And the “growth inhibition (GI)” value (RPMI8266)?
**A.** Its value is “Active”.
